KCNQ1 pot – potentiators or activators of KCNQ1 channel, primary screen, cell-based, thallium flux, high-throughput; actives 0.35% (n = 310,000); AID 2648, 2010; Potassium voltage-gated channel subfamily KQT member 1 (Homo sapiens), P51787; CHO-K1 KCNQ1, thallium flux FluxOR fluorescence; hits give high values; B-score at 10 µM;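 active = fluorescence ratio B-score, a plate-corrected score, at least three library SD, with initial intensity B-score within 5 SD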
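Doses: Single concentration per compound, DMSO matched to controls | Test system: KCNQ1-transfected CHO-K1 cells | Timing: 90 min dye loading and 20 min compound exposure, both at room temperature | Measured by: Kinetic FluxOR thallium fluorescence, 10-s 1-Hz baseline, 110-s post-stimulus read | Medium: Assay buffer with matched DMSO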
KCNK9 inh – KCNK9 potassium channel inhibitors, primary screen, HEK293 cells, thallium flux; FluxOR thallium flux fluorescence; hits give low values; Potassium channel subfamily K member 9 (Homo sapiens), Q9NPC2; B-score at 10 µM; actives 1.2% (n = 310,000);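 active = ratio B-score over 3 SD below the library mean, with starting fluorescence within 5 SD of its mean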;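 note: negative B-score means less thallium flux so channel inhibition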
KCNK3 block – human KCNK3 channel inhibitors, primary screen, CHO cells, FluxOR thallium flux, B-score; FluxOR fluorescence; hits give low values; Potassium channel subfamily K member 3 (Homo sapiens), O14649; B-score at 10 µM; actives 0.84% (n = 340,000); AID 602410, 2012;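 active = B-score under library mean minus 4 SD, starting fluorescence ratio at most library mean plus 5 SD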;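 note: more negative B-score means stronger inhibition of thallium flux through KCNK3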
Target sequence (O14649 whole entry, looked up): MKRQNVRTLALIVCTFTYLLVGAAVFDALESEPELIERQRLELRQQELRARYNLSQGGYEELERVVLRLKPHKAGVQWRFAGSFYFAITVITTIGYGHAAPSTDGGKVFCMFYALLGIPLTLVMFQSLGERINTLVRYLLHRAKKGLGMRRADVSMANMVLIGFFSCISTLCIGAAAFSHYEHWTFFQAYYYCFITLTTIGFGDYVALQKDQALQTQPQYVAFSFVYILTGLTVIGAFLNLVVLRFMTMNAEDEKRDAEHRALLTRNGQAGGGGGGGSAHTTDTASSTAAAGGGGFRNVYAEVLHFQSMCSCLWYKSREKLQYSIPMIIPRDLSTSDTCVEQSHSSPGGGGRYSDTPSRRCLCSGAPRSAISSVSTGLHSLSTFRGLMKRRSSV
hERG protect – hERG rescue from dofetilide block, primary screen, cell-based, CHO-hERG, FluxOR thallium flux, dofetilide IC70; Voltage-gated inwardly rectifying potassium channel KCNH2 (Homo sapiens), Q12809; dofetilide IC70 present; activation (rescue from dofetilide block), less the hit threshold, % at 10 µM; actives 0.51% (n = 310,000);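 active = activation above the mean of controls blocked by dofetilide plus 5 SD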;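 note: thallium influx through hERG after potassium depolarization seen as dye fluorescence rise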
Kir21 inh – inhibitors of mouse Kir2.1 inward-rectifier potassium channel; B-score at 10 µM; HEK293-Kir2.1, FluxOR thallium flux fluorescence; hits give low values; actives 0.85% (n = 310,000);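 active = fluorescence ratio B-score at or below minus 3 SD of library scores, with starting-brightness B-score within 2 SD, cut at about -4.2 in these data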;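 note: channel flux triggered by added potassium and thallium sulfate stimulus; B-score of peak minus minimum fluorescence over baseline after thallium stimulus; more negative B-score means stronger Kir2.1 block with less thallium influx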
KCNQ1 block – inhibitors of human KCNQ1 channel, primary screen, cell-based, thallium flux, high-throughput; actives 1.3% (n = 310,000); CHO-K1 KCNQ1, FluxOR thallium flux fluorescence; hits give high values; AID 2642, 2010; Potassium voltage-gated channel subfamily KQT member 1 (Homo sapiens), P51787; B-score at 10 µM;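 active = compounds whose thallium flux B-score, printed positive for inhibition, exceeds three library SD while starting fluorescence stays within three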;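 note: channel opened by potassium depolarization with thallium stimulus after 20 min compound exposure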
KCNQ1 block val – KCNQ1 potassium channel inhibitors, confirmation, cell-based, Tl flux, duplicate; shares compounds with KCNQ1 block; KCNQ1 cell line, FluxOR thallium flux fluorescence; inhibition, % at 10 µM; actives 93% (n = 1,600); AID 588353, 2011;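 active = primary screen active, with duplicate mean exceeding buffer control mean plus 3 SD of buffer wells, cut at about 28% in these data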;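 note: 0% = buffer control ratio and 100% = XE991 inhibitor control ratio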
CHO KCNQ1 ctr – thallium flux effects in parental CHO cells, counter-screen for KCNQ1 inhibitor project, cell-based, Tl flux; actives 21% (n = 1,600); shares compounds with KCNQ1 block; parental CHO-K1, FluxOR thallium flux fluorescence ratio; hits give low values; zero means no signal rise above baseline; fluorescence ratio (Tl flux) at 10 µM;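 active = mean of duplicate thallium-flux fluorescence ratios in parental host cells more than 5 SD below the buffer control mean, cut at about 0.38 in these data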;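 note: ratio is peak minus minimum fluorescence divided by baseline fluorescence; actives read low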
KCNQ1 APC inh – KCNQ1 channel inhibitors, confirmation, orthogonal assay, cell-based, automated electrophysiology. shares compounds with KCNQ1 block. KCNQ1-CHO cells, automated patch clamp current. AID 624120, 2012. calls only at 10 µM. actives 20% (n = 490);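 active = KCNQ1 current drop exceeding 3 SD of negative control wells, seen in both duplicate runs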;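 note: steady state current during a 2 s step from -80 to +40 mV; negative values mean current inhibition and positive values mean potentiation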
KCNQ2 inh – KCNQ2 channel inhibition, selectivity assay for KCNQ1 inhibitor project, cell-based; shares compounds with KCNQ1 block; KCNQ2 cells, FluxOR thallium flux fluorescence; inhibition, % at 10 µM; actives 71% (n = 1,600); AID 651746, 2012;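 active = mean percent inhibition of the KCNQ2 thallium signal more than 5 SD above the buffer-only control wells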;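 note: KCNQ2 expressed in CHO cells; 0% = buffer control wells and 100% = XE-991 inhibitor control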
KCNQ1-KCNE1 inh – KCNQ1/KCNE1 channel inhibition, selectivity assay for KCNQ1 inhibitor project, CHO-K1 cells, thallium flux, FluxOR; shares compounds with KCNQ1 block; inhibition, % at 10 µM; FluxOR thallium flux fluorescence; actives 77% (n = 1,600); AID 652147, 2013;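 active = mean percent inhibition of duplicate wells above the buffer-only control mean plus 3 SD of those controls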;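 note: 0% = buffer only wells and 100% = XE-991 inhibitor control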
Active calls of the source: *; i = inactive; / = no result shown; + = active, no number. An excerpt weighted towards active compounds, which were near 3.7% of everything screened.

SMILES | KCNQ1 pot | KCNK9 inh | KCNK3 block | hERG protect | Kir21 inh | KCNQ1 block | KCNQ1 block val | CHO KCNQ1 ctr | KCNQ2 inh | KCNQ1-KCNE1 inh | others
COc1ncnc2c1sc1nc(-c3ccccc3)c3c(c12)CCCC3 | i | i | i | -13 | 0 | 10* | 103* | 0.42 | 96%* | 131%* | KCNQ1 APC inh=i
CN(c1cccc(NC(=O)Nc2cccc(Cl)c2)c1)S(C)(=O)=O | i | i | i | -17 | -0.5 | 16* | 93* | 0.47 | 123%* | 82%*
COc1cccc(C2c3[nH]c4ccccc4c3CCN2CCCn2cccn2)c1 (configuration not stated) | i | i | i | -8 | 0.04 | i | / | / | / | /
Cc1ccccc1OCC(=O)Nc1ccccc1-c1ccccc1 | i | i | i | -9 | -0.61 | 6* | 128* | 0.39 | 114%* | 178%* | KCNQ1 APC inh=i
O=C(c1cc(-c2ccccc2)nn1-c1ccccc1)N1CCN(S(=O)(=O)c2ccc(F)cc2)CC1 | i | i | i | -10 | 1.2 | 6* | 57* | 0.46 | 81%* | 37%*
CCn1c2ccccc2c2cc(NC(=O)c3ccc(=O)oc3)ccc21 | i | i | i | -17 | 0.38 | i | / | / | / | /
CCC(C)N(C(=O)CSc1nc(-c2cccs2)nc2ccccc12)C1CCS(=O)(=O)C1 (configuration not stated) | / | / | i | / | / | / | / | / | / | /
Cc1cc(Nc2ccccc2)nc2cc(O)ccc12 | i | i | i | -19 | -5.2* | 7* | 40* | 0.47 | i | i
O=C(CCN1CCC(c2ccccc2)C1)c1ccc2c(c1)OCCO2 (configuration not stated) | i | i | i | -16 | -2.3 | 6* | 45* | 0.43 | 60%* | 56%*
Cc1ccc(-c2n[nH]c(=S)n2/N=C/c2ccc(C)o2)cc1 | i | i | i | -6 | -0.71 | 6* | 0 | 0.52 | i | i
O=C(c1cc(-c2cccs2)nn1-c1ccccc1)N1CCN(S(=O)(=O)c2ccccc2)CC1 | i | i | i | -17 | -0.17 | 7* | 60* | 0.48 | 91%* | 100%*
Cc1noc(C)c1C(=O)Nc1sc(C)c(-c2ccccc2)c1C#N | i | i | i | -13 | 0.03 | 9* | 107* | 0.42 | 81%* | 70%* | KCNQ1 APC inh=i
O=C(Cn1nc(-c2ccccc2)oc1=O)OCC(=O)c1ccc(F)c(F)c1 | / | / | i | / | / | / | / | / | / | /
CC(=O)Nc1ccc(Nc2nc(-c3ccccc3)nc3ccccc23)cc1 | i | i | i | -11 | -1.1 | i | / | / | / | /
CN(c1ccccc1)S(=O)(=O)c1cccc(NC(=O)C2=NNC(=O)CC2)c1 | / | / | i | / | / | / | / | / | / | /

Screening results as filed in PubChem.
